Converted amounts (≈) assume the structure as drawn.
Legend:
Assay type in all cases: functional
[1] = tested on: Streptococcus pneumoniae; test: Antimicrobial activity against Streptococcus pneumoniae isolate 1394 by agar dilution method
[2] = tested on: Streptococcus pneumoniae; test: Antimicrobial activity against penicillin-susceptible Streptococcus pneumoniae by agar dilution method
[3] = tested on: Streptococcus pneumoniae; test: Antimicrobial activity against Streptococcus pneumoniae isolate 1384 by agar dilution method
How it was run: (§1)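 Agar dilution MIC on Mueller-Hinton agar with 5% sheep blood, inocula 10^4 CFU/spot; amoxicillin-clavulanate combined 1:2; S. pneumoniae ATCC 49619 quality control each run.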

[4] = tested on: Streptococcus pneumoniae; test: Antimicrobial activity against Streptococcus pneumoniae isolate 3455 by agar dilution method
[5] = tested on: Streptococcus pneumoniae; test: Antimicrobial activity against Streptococcus pneumoniae isolate 2874 by agar dilution method; how it was run: as §1
[6] = tested on: Streptococcus pneumoniae; test: Antimicrobial activity against Streptococcus pneumoniae 11 by time-kill analysis
How it was run: (§2)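 Time-kill in cation-adjusted Mueller-Hinton broth with 5% lysed horse blood; inocula 5 × 105 to 5 × 10^6 CFU/ml; drugs at MIC, 2× and 4× MIC; 35°C shaking water bath; viable counts at 0, 3, 6, 12, 24 h. Bactericidal = ≥3 log10 CFU/ml (99.9%) drop from original inoculum; 90%/99%/99.9% killing scored per strain.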

[7] = tested on: Streptococcus pneumoniae; test: Antimicrobial activity against Streptococcus pneumoniae isolate 3791 by agar dilution method; how it was run: as §1
[8] = tested on: Streptococcus pneumoniae; test: Antimicrobial activity against Streptococcus pneumoniae isolate 2686 by agar dilution method; how it was run: as §1
[9] = tested on: Streptococcus pneumoniae; test: Antimicrobial activity against Streptococcus pneumoniae isolate 3374 by agar dilution method; how it was run: as §1
[10] = tested on: Streptococcus pneumoniae; test: Antimicrobial activity against Streptococcus pneumoniae 5 by time-kill analysis
How it was run: as §2, with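 “12 and” for “12,”, “if” for “=”, “reduction” for “drop”, “90% and 99%” for “90%/99%/99.9%”, “also scored.” for “scored per strain.”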

[11] = tested on: Streptococcus pneumoniae; test: Antimicrobial activity against Streptococcus pneumoniae 7 by time-kill analysis; how it was run: as §2
[12] = tested on: Streptococcus pneumoniae; test: Antimicrobial activity against Streptococcus pneumoniae isolate 37 by agar dilution method; how it was run: as §1
[13] = tested on: Streptococcus pneumoniae; test: Antimicrobial activity against penicillin-resistant Streptococcus pneumoniae by agar dilution method; how it was run: as §1
[14] = tested on: Streptococcus pneumoniae; test: Antimicrobial activity against Streptococcus pneumoniae isolate 33 by agar dilution method; how it was run: as §1
[15] = tested on: Streptococcus pneumoniae; test: Antimicrobial activity against Streptococcus pneumoniae isolate 3458 by agar dilution method
[16] = tested on: Streptococcus pneumoniae; test: Antimicrobial activity against Streptococcus pneumoniae isolate 1147 by agar dilution method; how it was run: as §1
[17] = tested on: Streptococcus pneumoniae; test: Antimicrobial activity against Streptococcus pneumoniae isolate 3260 by agar dilution method
[18] = tested on: Streptococcus pneumoniae; test: Antimicrobial activity against Streptococcus pneumoniae 9 by time-kill analysis
How it was run: as §2, with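 “12 and” for “12,”, “if” for “=”, “reduction” for “drop”, “90% and 99%” for “90%/99%/99.9%”, “also scored.” for “scored per strain.”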

[19] = tested on: Streptococcus pneumoniae; test: Antimicrobial activity against Streptococcus pneumoniae 8 by time-kill analysis; how it was run: as §2
[20] = tested on: Streptococcus pneumoniae; test: Antimicrobial activity against Streptococcus pneumoniae isolate 3346 by agar dilution method
[21] = tested on: Streptococcus pneumoniae; test: Antimicrobial activity against Streptococcus pneumoniae isolate 3412 by agar dilution method; how it was run: as §1
[22] = tested on: Streptococcus pneumoniae; test: Antimicrobial activity against Streptococcus pneumoniae isolate 1146 by agar dilution method; how it was run: as §1
[23] = tested on: Streptococcus pneumoniae; test: Antimicrobial activity against Streptococcus pneumoniae isolate 3587 by agar dilution method
[24] = tested on: Streptococcus pneumoniae; test: Antimicrobial activity against Streptococcus pneumoniae 10 by time-kill analysis; how it was run: as §2
[25] = tested on: Streptococcus pneumoniae; test: Antimicrobial activity against Streptococcus pneumoniae isolate 24 by agar dilution method
[26] = tested on: Streptococcus pneumoniae; test: Antimicrobial activity against Streptococcus pneumoniae isolate 1564 by agar dilution method
[27] = tested on: Streptococcus pneumoniae; test: Antimicrobial activity against penicillin-intermediate Streptococcus pneumoniae by agar dilution method
[28] = tested on: Streptococcus pneumoniae; test: Antimicrobial activity against Streptococcus pneumoniae isolate 2880 by agar dilution method; how it was run: as §1
[29] = tested on: Streptococcus pneumoniae; test: Antimicrobial activity against Streptococcus pneumoniae isolate 4755 by agar dilution method; how it was run: as §1
[30] = tested on: Streptococcus pneumoniae; test: Antimicrobial activity against Streptococcus pneumoniae isolate 3263 by agar dilution method
[31] = tested on: Streptococcus pneumoniae; test: Antimicrobial activity against Streptococcus pneumoniae isolate 2688 by agar dilution method; how it was run: as §1
[32] = tested on: Streptococcus pneumoniae; test: Antimicrobial activity against Streptococcus pneumoniae 3 by time-kill analysis; how it was run: as §2
[33] = tested on: Streptococcus pneumoniae; test: Antimicrobial activity against Streptococcus pneumoniae 6 by time-kill analysis; how it was run: as §2
[34] = tested on: Streptococcus pneumoniae; test: Antimicrobial activity against Streptococcus pneumoniae isolate 4747 by agar dilution method; how it was run: as §1
[35] = tested on: Streptococcus pneumoniae; test: Antimicrobial activity against Streptococcus pneumoniae 1 by time-kill analysis
How it was run: as §2, with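 “12 and” for “12,”, “if” for “=”, “reduction” for “drop”, “90% and 99%” for “90%/99%/99.9%”, “also scored.” for “scored per strain.”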

[36] = tested on: Streptococcus pneumoniae; test: Antimicrobial activity against Streptococcus pneumoniae 19A by agar dilution method; how it was run: as §1
[37] = tested on: Streptococcus pneumoniae; test: Antimicrobial activity against Streptococcus pneumoniae isolate 3481 by agar dilution method; how it was run: as §1
[38] = tested on: Streptococcus pneumoniae; test: Antimicrobial activity against Streptococcus pneumoniae isolate 2617 by agar dilution method; how it was run: as §1
[39] = tested on: Streptococcus pneumoniae; test: Antimicrobial activity against Streptococcus pneumoniae isolate 1397 by agar dilution method; how it was run: as §1
[40] = tested on: Streptococcus pneumoniae; test: Antimicrobial activity against Streptococcus pneumoniae isolate 3275 by agar dilution method; how it was run: as §1
[41] = tested on: Streptococcus pneumoniae; test: Antimicrobial activity against Streptococcus pneumoniae 4 by time-kill analysis; how it was run: as §2
[42] = tested on: Streptococcus pneumoniae; test: Antimicrobial activity against Streptococcus pneumoniae isolate 1424 by agar dilution method; how it was run: as §1
[43] = tested on: Streptococcus pneumoniae; test: Antimicrobial activity against Streptococcus pneumoniae isolate 1055 by agar dilution method
[44] = tested on: Streptococcus pneumoniae; test: Antimicrobial activity against Streptococcus pneumoniae isolate 3282 by agar dilution method
[45] = tested on: Streptococcus pneumoniae; test: Antimicrobial activity against Streptococcus pneumoniae 2 by time-kill analysis; how it was run: as §2
[46] = tested on: Streptococcus pneumoniae; test: Antimicrobial activity against Streptococcus pneumoniae isolate 3681 by agar dilution method; how it was run: as §1
[47] = tested on: Streptococcus pneumoniae; test: Antimicrobial activity against Streptococcus pneumoniae 12 by time-kill analysis; how it was run: as §2

SMILES: COCC1=C(C(=O)O)N2C(=O)[C@@H](NC(=O)/C(=N\OC)c3csc(N)n3)[C@H]2SC1 [CEFPODOXIME]
- MIC [1]: 8 µg/mL (≈ 18.7 µM)
- MIC [2]: 0.03 µg/mL (≈ 0.0702 µM)
- MIC50 [2]: 0.03 µg/mL (≈ 0.0702 µM)
- MIC90 [2]: 0.06 µg/mL (≈ 0.14 µM)
- MIC [3]: 4 µg/mL (≈ 9.36 µM)
- MIC [4]: 4 µg/mL (≈ 9.36 µM)
- MIC [5]: 4 µg/mL (≈ 9.36 µM)
- MIC [6]: 4 µg/mL (≈ 9.36 µM)
- MIC [7]: 4 µg/mL (≈ 9.36 µM)
- MIC [8]: 8 µg/mL (≈ 18.7 µM)
- MIC [9]: 4 µg/mL (≈ 9.36 µM)
- MIC [10]: 8 µg/mL (≈ 18.7 µM)
- MIC [11]: 4 µg/mL (≈ 9.36 µM)
- MIC [12]: 4 µg/mL (≈ 9.36 µM)
- MIC50 [13]: 4 µg/mL (≈ 9.36 µM)
- MIC90 [13]: 8 µg/mL (≈ 18.7 µM)
- MIC [14]: 4 µg/mL (≈ 9.36 µM)
- MIC [15]: 4 µg/mL (≈ 9.36 µM)
- MIC [16]: 8 µg/mL (≈ 18.7 µM)
- MIC [17]: 2 µg/mL (≈ 4.68 µM)
- MIC [18]: 0.25 µg/mL (≈ 0.585 µM)
- MIC [19]: 4 µg/mL (≈ 9.36 µM)
- MIC [20]: 4 µg/mL (≈ 9.36 µM)
- MIC [21]: 4 µg/mL (≈ 9.36 µM)
- MIC [22]: 8 µg/mL (≈ 18.7 µM)
- MIC [23]: 4 µg/mL (≈ 9.36 µM)
- MIC [24]: 0.25 µg/mL (≈ 0.585 µM)
- MIC [25]: 2 µg/mL (≈ 4.68 µM)
- MIC [26]: 32 µg/mL (≈ 74.9 µM)
- MIC50 [27]: 0.25 µg/mL (≈ 0.585 µM)
- MIC90 [27]: 2 µg/mL (≈ 4.68 µM)
- MIC [28]: 2 µg/mL (≈ 4.68 µM)
- MIC [29]: 4 µg/mL (≈ 9.36 µM)
- MIC [30]: 4 µg/mL (≈ 9.36 µM)
- MIC [31]: 32 µg/mL (≈ 74.9 µM)
- MIC [32]: 0.5 µg/mL (≈ 1.17 µM)
- MIC [33]: 0.5 µg/mL (≈ 1.17 µM)
- MIC [34]: 2 µg/mL (≈ 4.68 µM)
- MIC [35]: 0.03 µg/mL (≈ 0.0702 µM)
- MIC50 [36]: 8 µg/mL (≈ 18.7 µM)
- MIC90 [36]: 8 µg/mL (≈ 18.7 µM)
- MIC [37]: 4 µg/mL (≈ 9.36 µM)
- MIC [38]: 2 µg/mL (≈ 4.68 µM)
- MIC [39]: 4 µg/mL (≈ 9.36 µM)
- MIC [40]: 1 µg/mL (≈ 2.34 µM)
- MIC [41]: 8 µg/mL (≈ 18.7 µM)
- MIC [42]: 4 µg/mL (≈ 9.36 µM)
- MIC [43]: 2 µg/mL (≈ 4.68 µM)
- MIC [44]: 2 µg/mL (≈ 4.68 µM)
- MIC [45]: 0.016 µg/mL (≈ 0.0374 µM)
- MIC [46]: 4 µg/mL (≈ 9.36 µM)
- MIC [47]: 2 µg/mL (≈ 4.68 µM)

Reference: ChEMBL document CHEMBL1649446, “Comparative antipneumococcal activities of sulopenem and other drugs” (2009)
